According to ChEMBL document CHEMBL2380254, “Optimization of tocotrienols as antiproliferative and antimigratory leads” (Eur J Med Chem, 2013):

Experiments:
Format in all cases: functional
[1] = tested on: HCT-15; test: Growth inhibition of human HCT15 cells after 48 hrs by sulforhodamine B assay; settings: HCT-15, 48 h
Procedure, shortened: (§1)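 NCI-60 screen: cells in RPMI 1640 with 5% FBS and 2 mM glutamine, 5000–40,000 cells/well, preincubated 24 h. Five concentrations (10-fold dilutions; 100 to 0.001 µM) applied for 48 h at 37 °C. TCA fixation, SRB stain, absorbance at 515 nm. Time-zero plates included; GI50 where 100×(T−T0)/(C−T0)=50.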

[2] = tested on: NCI-H460; test: Growth inhibition of human NCI-H460 cells assessed as cell growth at 10 uM after 48 hrs by sulforhodamine B assay; settings: NCI-H460, 48 h, read-out: Activity
Procedure, shortened: (§2)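 Single-dose NCI-60 screen: adherent cells in RPMI 1640 with 5% FBS were exposed to 10 µM for 48 h at 37 °C after a 24 h preincubation. They were fixed in situ with cold TCA (10% final), stained with 0.4% SRB in 1% acetic acid, solubilized in 10 mM Tris base, and read at 515 nm. Percent growth was taken relative to time-zero and control plates.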

[3] = tested on: HOP-92; test: Growth inhibition of human HOP92 cells after 48 hrs by sulforhodamine B assay; settings: HOP-92, 48 h; procedure, shortened: as §1
[4] = Growth inhibition of human EKVX cells after 48 hrs by sulforhodamine B assay; procedure, shortened: as §1
[5] = tested on: SR; test: Growth inhibition of human SR cells after 48 hrs by sulforhodamine B assay
Procedure, shortened: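 Suspension leukemia line in RPMI 1640 with 5% FBS and 2 mM L-glutamine, NCI-60 five-dose format ([…]), 48 h at 37 °C. Settled cells were fixed with 80% TCA (final 16%), stained with SRB and read at 515 nm. GI50 is where 100×(T−T0)/(C−T0)=50, with T0 measured at dosing.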

[6] = tested on: UACC-257; test: Growth inhibition of human UACC257 cells assessed as cell growth at 10 uM after 48 hrs by sulforhodamine B assay; settings: UACC-257, 48 h, read-out: Activity
Procedure, shortened: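 Single-dose NCI-60 test at 10 µM. Cells were grown in RPMI 1640 with 5% FBS and 2 mM L-glutamine, preincubated 24 h, with T0 plates TCA-fixed. Exposure was 48 h at 37 °C, 5% CO2. Cells were fixed with cold TCA (final 10%, 4 °C, 60 min), stained with SRB and read at 515 nm. Percent growth was taken relative to T0 and untreated control; negative values denote cell kill.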

[7] = tested on: SF-295; test: Growth inhibition of human SF295 cells after 48 hrs by sulforhodamine B assay; settings: SF-295, 48 h
Procedure, shortened: (§3)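 NCI-60 panel cells grown in RPMI 1640 with 5% FBS and 2 mM L-glutamine, seeded at 5000–40,000 cells/well and preincubated 24 h. Five 10-fold dilutions (0.001–100 µM) from DMSO stocks were added for 48 h at 37 °C. Adherent cells were fixed with cold TCA (10% final) for 60 min at 4 °C, stained with 0.4% SRB, and read at 515 nm. GI50 was set where 100×(T−T0)/(C−T0)=50.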

[8] = tested on: HL-60(TB); test: Growth inhibition of human HL-60(TB) cells after 48 hrs by sulforhodamine B assay; settings: HL-60, 48 h
Procedure, shortened: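 HL-60(TB) cells (suspension) grown in RPMI 1640 with 5% FBS and 2 mM L-glutamine. They were plated and preincubated for 24 h, with T0 plates fixed at that point. Drug was given at five 10-fold dilutions for 48 h at 37 °C. Settled cells were fixed with TCA (16% final), stained with 0.4% SRB in 1% acetic acid and read at 515 nm. GI50 was taken where 100×(T−T0)/(C−T0)=50.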

[9] = tested on: OVCAR-5; test: Growth inhibition of human OVCAR5 cells after 48 hrs by sulforhodamine B assay; settings: OVCAR-5, 48 h; procedure, shortened: as §3
[10] = Growth inhibition of human NCI-ADR-RES cells assessed as cell growth at 10 uM after 48 hrs by sulforhodamine B assay; settings: read-out: Activity; procedure, shortened: as §2
[11] = tested on: OVCAR-4; test: Growth inhibition of human OVCAR4 cells after 48 hrs by sulforhodamine B assay; settings: OVCAR-4, 48 h; procedure, shortened: as §3
[12] = tested on: K562; test: Growth inhibition of human K562 cells assessed as cell growth at 10 uM after 48 hrs by sulforhodamine B assay; settings: K562, 48 h, read-out: Activity
Procedure, shortened: (§4)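 NCI-60 single-dose screen at 10 µM: cells in RPMI 1640 with 5% FBS, preincubated 24 h, then exposed 48 h at 37 °C. TCA fixation (16% final for suspension cells), SRB staining, absorbance 515 nm. Percent growth relative to time-zero and untreated control plates; negative values indicate cell kill.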

[13] = tested on: M14; test: Growth inhibition of human M14 cells assessed as cell growth at 10 uM after 48 hrs by sulforhodamine B assay; settings: M14, 48 h, read-out: Activity; procedure, shortened: as §4
[14] = tested on: CAKI-1; test: Growth inhibition of human CAKI-1 cells after 48 hrs by sulforhodamine B assay; settings: CAKI-1, 48 h; procedure, shortened: as §1
[15] = tested on: RXF 393; test: Growth inhibition of human RXF393 cells after 48 hrs by sulforhodamine B assay; settings: RXF 393, 48 h; procedure, shortened: as §3
[16] = tested on: KM12; test: Growth inhibition of human KM12 cells assessed as cell growth at 10 uM after 48 hrs by sulforhodamine B assay; settings: KM12, 48 h, read-out: Activity; procedure, shortened: as §4
[17] = tested on: NCI-H522; test: Growth inhibition of human NCI-H522 cells after 48 hrs by sulforhodamine B assay; settings: NCI-H522, 48 h; procedure, shortened: as §3
[18] = tested on: Malme-3M; test: Growth inhibition of human MALME-3M cells assessed as cell growth at 10 uM after 48 hrs by sulforhodamine B assay; settings: read-out: Activity; procedure, shortened: as §2
[19] = tested on: SF-268; test: Growth inhibition of human SF268 cells assessed as cell growth at 10 uM after 48 hrs by sulforhodamine B assay; settings: SF-268, 48 h, read-out: Activity; procedure, shortened: as §2
[20] = tested on: NCI-H322M; test: Growth inhibition of human NCI-H322M cells after 48 hrs by sulforhodamine B assay; procedure, shortened: as §3
[21] = tested on: RPMI-8226; test: Growth inhibition of human RPMI8226 cells after 48 hrs by sulforhodamine B assay; settings: RPMI-8226, 48 h
Procedure, shortened: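 NCI-60 suspension lines in RPMI 1640 with 5% FBS and 2 mM L-glutamine, preincubated 24 h. A five-concentration 10-fold series (0.001–100 µM) was given for 48 h at 37 °C. Settled cells were fixed with 80% TCA (16% final), stained with SRB, and read at 515 nm. GI50 was taken where 100×(T−T0)/(C−T0)=50, with T0 plates fixed at drug addition.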

[22] = tested on: LOX IMVI; test: Growth inhibition of human LOXIMVI cells assessed as cell growth at 10 uM after 48 hrs by sulforhodamine B assay; settings: read-out: Activity; procedure, shortened: as §4
[23] = tested on: 786-0; test: Growth inhibition of human 786-0 cells assessed as cell growth at 10 uM after 48 hrs by sulforhodamine B assay; settings: 786-0, 48 h, read-out: Activity; procedure, shortened: as §4
[24] = tested on: HOP-62; test: Growth inhibition of human HOP62 cells assessed as cell growth at 10 uM after 48 hrs by sulforhodamine B assay; settings: HOP-62, 48 h, read-out: Activity; procedure, shortened: as §4

SMILES | GI50 [1] [µM] | growth at 10 µM [2] [%] | GI50 [3] [µM] | GI50 [4] [µM] | GI50 [5] [µM] | growth at 10 µM [6] [%] | GI50 [7] [µM] | GI50 [8] [µM] | GI50 [9] [µM] | growth at 10 µM [10] [%] | GI50 [11] [µM] | growth at 10 µM [12] [%] | growth at 10 µM [13] [%] | GI50 [14] [µM] | GI50 [15] [nM] | growth at 10 µM [16] [%] | GI50 [17] [µM] | growth at 10 µM [18] [%] | growth at 10 µM [19] [%] | GI50 [20] [µM] | other results
CC(C)=CCC/C(C)=C/CC/C(C)=C/CC[C@]1(C)CCc2c3c(cc(C)c2O1)OCN(CCCCCO)C3 | 6.24 | -70.2 | 5.42 | 6.08 | 4 | 83.8 | 6.12 | 6.26 | 5.93 | 43.1 | 5.68 | -35 | 57.9 | 5.33 | 1940 | 13 | 7.08 | 116 | 48.5 | 6.35 | GI50 [21]: 9.91 µM; growth at 10 µM [22]: -0.88%; growth at 10 µM [23]: 81.2%; growth at 10 µM [24]: 20.6%
COc1ccc(CCN2COc3cc(C)c4c(c3C2)CC[C@@](C)(CC/C=C(\C)CC/C=C(\C)CCC=C(C)C)O4)cc1OC | 1.93 | -68.2 | 1.55 | 2.69 | 2.3 | 71.8 | 2.01 | 1.9 | 1.86 | 49.1 | 1.63 | 3.17 | -19.5 | 3.95 | 1360 | -82.6 | 2.08 | 72.9 | -75.2 | 2.71 | GI50 [21]: 3.07 µM; growth at 10 µM [22]: -77.7%; growth at 10 µM [23]: 49.3%; growth at 10 µM [24]: -34.3%
